Data from ChEMBL document CHEMBL1135162, “Synthesis and evaluation of N-substituted 1,4-oxazepanyl Sordaricins as selective fungal EF-2 inhibitors” (2002).
Converted amounts (≈) assume the structure as drawn.

Tests used:
Assay type in all cases: functional
Candida albicans [1] = test: Tested for in vitro antifungal activity against Candida albicans SANK51486 in the presence of horse serum (20%)
Procedure, shortened: (§1)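 RPMI1640 medium buffered at pH 7.0, with 20% horse serum added for the incubation. Microplates incubated at 35 °C. MIC is the lowest concentration giving 80% inhibition of fungal growth.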

Candida tropicalis = test: Tested for in vitro antifungal activity against Candida tropicalis ATCC750
Procedure, shortened: (§2)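 Microplate growth assay in RPMI1640 medium buffered at pH 7.0, incubated at 35 °C. MIC is the lowest test-compound concentration that inhibits fungal growth by 80%.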

Candida albicans [2] = test: Tested for in vitro antifungal activity against Candida albicans SANK51486; procedure, shortened: as §2
Candida parapsilosis = test: Tested for in vitro antifungal activity against Candida parapsilosis ATCC 90018; settings: Lodderomyces parapsilosis; procedure, shortened: as §2
Candida albicans [3] = test: Tested for in vitro antifungal activity against Candida albicans ATCC 64550; procedure, shortened: as §2
Candida albicans [4] = test: Tested for in vitro antifungal activity against Candida albicans ATCC 24433; procedure, shortened: as §2
Cryptococcus neoformans = test: Tested for in vitro antifungal activity against Cryptococcus neoformans TIMM1855
Procedure, shortened: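 Yeast grown in microplates in yeast nitrogen base buffered at pH 7.0, incubated at 35 °C. MIC is the lowest concentration inhibiting growth by 80%.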

Candida albicans [5] = test: Tested for in vitro antifungal activity against Candida albicans TIMM3164; procedure, shortened: as §2
Aspergillus fumigatus = test: Tested for in vitro antifungal activity against Aspergillus fumigatus ATCC 26430
Procedure, shortened: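 Mould grown in microplates in RPMI1640 buffered at pH 7.0, incubated at 30 °C. MIC is the lowest test-compound concentration that inhibits growth by 80%.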

Candida albicans [6] = test: Tested for in vitro antifungal activity against Candida albicans ATCC 24433 in the presence of horse serum (20%); procedure, shortened: as §1
Nakaseomyces glabratus = test: Tested for in vitro antifungal activity against Candida glabrata ATCC 90030; procedure, shortened: as §2

| SMILES | MIC (Candida albicans [1]) | MIC (Candida tropicalis) | MIC (Candida albicans [2]) | MIC (Candida parapsilosis) | MIC (Candida albicans [3]) | MIC (Candida albicans [4]) | MIC (Cryptococcus neoformans) | MIC (Candida albicans [5]) | MIC (Aspergillus fumigatus) | MIC (Candida albicans [6]) | MIC (Nakaseomyces glabratus) |
| --- | --- | --- | --- | --- | --- | --- | --- | --- | --- | --- | --- |
| C=C(C)CN1C[C@H](OCC23C[C@@H]4[C@H](C)CC[C@H]4C4(C=O)CC2C=C(C(C)C)C34C(=O)O)O[C@H](C)[C@@H](OC)C1 (stereo not given in full) | 0.25 µg/mL | 0.125 µg/mL (≈ 0.236 µM) | 0.016 µg/mL (≈ 0.0302 µM) | > 16 µg/mL | 0.031 µg/mL (≈ 0.0585 µM) | 0.031 µg/mL (≈ 0.0585 µM) | 0.25 µg/mL (≈ 0.472 µM) | 0.031 µg/mL (≈ 0.0585 µM) | > 16 µg/mL | 0.5 µg/mL | 0.25 µg/mL (≈ 0.472 µM) |
| CO[C@H]1CN(CC=C(C)C)C[C@H](OCC23C[C@@H]4[C@H](C)CC[C@H]4C4(C=O)CC2C=C(C(C)C)C34C(=O)O)O[C@@H]1C (stereo not given in full) | 1 µg/mL | 2 µg/mL (≈ 3.68 µM) | 0.125 µg/mL (≈ 0.23 µM) | > 16 µg/mL | 0.5 µg/mL (≈ 0.92 µM) | 0.25 µg/mL (≈ 0.46 µM) | > 16 µg/mL | 0.25 µg/mL (≈ 0.46 µM) | > 16 µg/mL | 2 µg/mL | 16 µg/mL (≈ 29.4 µM) |
| CO[C@H]1CN(CC=C(Cl)Cl)C[C@H](OCC23C[C@@H]4[C@H](C)CC[C@H]4C4(C=O)CC2C=C(C(C)C)C34C(=O)O)O[C@@H]1C (stereo not given in full) | 1 µg/mL | 0.5 µg/mL (≈ 0.855 µM) | ≤ 0.031 µg/mL | > 16 µg/mL | 0.063 µg/mL (≈ 0.108 µM) | ≤ 0.031 µg/mL | 8 µg/mL (≈ 13.7 µM) | ≤ 0.031 µg/mL | > 16 µg/mL | 2 µg/mL | 1 µg/mL (≈ 1.71 µM) |
| CO[C@H]1CN(Cc2ccccc2)C[C@H](OCC23C[C@@H]4[C@H](C)CC[C@H]4C4(C=O)CC2C=C(C(C)C)C34C(=O)O)O[C@@H]1C (stereo not given in full) | 0.5 µg/mL | 0.25 µg/mL (≈ 0.442 µM) | ≤ 0.063 µg/mL | > 32 µg/mL | ≤ 0.063 µg/mL | ≤ 0.063 µg/mL | 4 µg/mL (≈ 7.07 µM) | 0.125 µg/mL (≈ 0.221 µM) | > 32 µg/mL | 1 µg/mL | 0.5 µg/mL (≈ 0.884 µM) |
| COc1ccc(CN2C[C@H](OCC34C[C@@H]5[C@H](C)CC[C@H]5C5(C=O)CC3C=C(C(C)C)C45C(=O)O)O[C@H](C)[C@@H](OC)C2)cc1 (stereo not given in full) | 0.5 µg/mL | 0.25 µg/mL (≈ 0.42 µM) | ≤ 0.063 µg/mL | > 32 µg/mL | ≤ 0.063 µg/mL | ≤ 0.063 µg/mL | 2 µg/mL (≈ 3.36 µM) | ≤ 0.063 µg/mL | > 32 µg/mL | 1 µg/mL | 0.25 µg/mL (≈ 0.42 µM) |
| CO[C@H]1CN(Cc2ccc(C#N)cc2)C[C@H](OCC23C[C@@H]4[C@H](C)CC[C@H]4C4(C=O)CC2C=C(C(C)C)C34C(=O)O)O[C@@H]1C (stereo not given in full) | 1 µg/mL | 0.5 µg/mL (≈ 0.846 µM) | ≤ 0.031 µg/mL | > 16 µg/mL | 0.063 µg/mL (≈ 0.107 µM) | 0.063 µg/mL (≈ 0.107 µM) | 8 µg/mL (≈ 13.5 µM) | 0.063 µg/mL (≈ 0.107 µM) | > 16 µg/mL | 2 µg/mL | 2 µg/mL (≈ 3.39 µM) |

More lines, in order of falling MIC (Candida tropicalis), values ahead:

| MIC (Candida albicans [1]) | MIC (Candida tropicalis) | MIC (Candida albicans [2]) | MIC (Candida parapsilosis) | MIC (Candida albicans [3]) | MIC (Candida albicans [4]) | MIC (Cryptococcus neoformans) | MIC (Candida albicans [5]) | MIC (Aspergillus fumigatus) | MIC (Candida albicans [6]) | MIC (Nakaseomyces glabratus) | SMILES |
| --- | --- | --- | --- | --- | --- | --- | --- | --- | --- | --- | --- |
| 4 µg/mL | 2 µg/mL (≈ 4.64 µM) | ≤ 0.016 µg/mL | > 8 µg/mL | 0.125 µg/mL (≈ 0.29 µM) | 0.031 µg/mL (≈ 0.072 µM) | > 8 µg/mL | 0.063 µg/mL (≈ 0.146 µM) | > 8 µg/mL | 8 µg/mL | 0.031 µg/mL (≈ 0.072 µM) | CC(C)C1=CC2CC3(C=O)[C@@H]4CC[C@@H](C)[C@H]4CC2(CSC2CCCCC2)C13C(=O)O (stereo not given in full) |
| 2 µg/mL | 1 µg/mL (≈ 1.72 µM) | ≤ 0.031 µg/mL | > 16 µg/mL | 0.125 µg/mL (≈ 0.216 µM) | 0.063 µg/mL (≈ 0.109 µM) | > 16 µg/mL | 0.125 µg/mL (≈ 0.216 µM) | > 16 µg/mL | 8 µg/mL | 2 µg/mL (≈ 3.45 µM) | CO[C@H]1CN(Cc2ccc(C)cc2)C[C@H](OCC23C[C@@H]4[C@H](C)CC[C@H]4C4(C=O)CC2C=C(C(C)C)C34C(=O)O)O[C@@H]1C (stereo not given in full) |
| 2 µg/mL | 0.5 µg/mL (≈ 0.817 µM) | ≤ 0.031 µg/mL | > 16 µg/mL | 0.125 µg/mL (≈ 0.204 µM) | 0.063 µg/mL (≈ 0.103 µM) | > 16 µg/mL | 0.063 µg/mL (≈ 0.103 µM) | > 16 µg/mL | 4 µg/mL | 2 µg/mL (≈ 3.27 µM) | CO[C@H]1CN(Cc2ccc(SC)cc2)C[C@H](OCC23C[C@@H]4[C@H](C)CC[C@H]4C4(C=O)CC2C=C(C(C)C)C34C(=O)O)O[C@@H]1C (stereo not given in full) |
| – | 0.5 µg/mL (≈ 0.852 µM) | 0.25 µg/mL (≈ 0.426 µM) | > 4 µg/mL | 0.5 µg/mL (≈ 0.852 µM) | 0.5 µg/mL (≈ 0.852 µM) | 0.25 µg/mL (≈ 0.426 µM) | 0.5 µg/mL (≈ 0.852 µM) | > 4 µg/mL | 4 µg/mL | > 4 µg/mL | C/C=C/C=C\C(=O)O[C@H]1[C@H](O)[C@H](OCC23C[C@@H]4[C@H](C)CC[C@H]4C4(C=O)CC2C=C(C(C)C)C34C(=O)O)O[C@H](C)[C@H]1OC (stereo not given in full) |
| 0.5 µg/mL | 0.25 µg/mL (≈ 0.41 µM) | 0.016 µg/mL (≈ 0.0262 µM) | > 16 µg/mL | 0.031 µg/mL (≈ 0.0508 µM) | 0.031 µg/mL (≈ 0.0508 µM) | 2 µg/mL (≈ 3.28 µM) | 0.031 µg/mL (≈ 0.0508 µM) | > 16 µg/mL | 1 µg/mL | 0.5 µg/mL (≈ 0.82 µM) | CO[C@H]1CN(Cc2ccc3c(c2)OCO3)C[C@H](OCC23C[C@@H]4[C@H](C)CC[C@H]4C4(C=O)CC2C=C(C(C)C)C34C(=O)O)O[C@@H]1C (stereo not given in full) |
